ChEMBL document CHEMBL1687909, “Design, synthesis, and biological evaluation of new cinnamic derivatives as antituberculosis agents” (J Med Chem, 2011)
In brackets after ≈: the same amount, converted by molar mass.

How the values were obtained:
[1] = test system: Mycobacterium tuberculosis; assay: Antituberculosis activity against Mycobacterium tuberculosis MYC5165 harboring InhA mutant gene after 7 days by MTT assay; format: functional
Method in brief: (§1)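 Colorimetric MTT microassay: serial 2-fold dilutions from DMSO stocks in Middlebrook 7H9 broth, bacterial suspension in 7H9 added. After 6 days, MTT (1 mg/mL) added; 1 day later solubilization buffer, OD 570 nm. MIC = lowest concentration inhibiting growth, untreated bacilli as growth control.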

[2] = test system: Mycobacterium tuberculosis; assay: Antituberculosis activity against Mycobacterium tuberculosis 1400 harboring KatG mutant gene after 7 days by MTT assay; format: functional; method in brief: as §1

Row | Compound | MIC [1] [µM] | MIC [2] [µM]
1 | CC(C)=CCOc1ccc(/C=C/C(=O)NNC(=O)c2ccncc2)cc1 | 27 (≈ 9.49 µg/mL) | 68 (≈ 23.9 µg/mL)
2 | CC(C)=CCOc1ccc(/C=C/c2nnc3c4ccccc4cnn23)cc1 | 0.2 (≈ 0.0713 µg/mL) | 0.4 (≈ 0.143 µg/mL)
3 | COc1ccc(/C=C/C(=O)NNC(=O)c2ccncc2)cc1 | 16 (≈ 4.76 µg/mL) | 320 (≈ 95.1 µg/mL)
4 | O=C(O)c1cn(C2CC2)c2cc(N3CCNCC3)c(F)cc2c1=O [CIPROFLOXACIN] | 5 (≈ 1.66 µg/mL) | 5 (≈ 1.66 µg/mL)
5 | NNC(=O)c1ccncc1 [ISONIAZID] | 18 (≈ 2.47 µg/mL) | 729 (≈ 100 µg/mL)
